High-throughput results: PubChem, The Scripps Research Institute Molecular Screening Center
Only some compounds are listed: those with a hit (about 2.4% of all), similar ones and a draw of the others.
OPRM1-OPRD1 inv – inverse agonists of MOR-DOR heterodimerization, primary screen, cell-based, luminescence; Mu-type opioid receptor (Homo sapiens) + Delta-type opioid receptor (Homo sapiens), …; cell-based MOR-DOR heterodimer luminescence, inverse agonism; inhibition, % at 9.3 µM; 0.21% of 340,000 active; AID 504357, 2011; in the data active = inhibition above about 22%, passing the limit was not always enough;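 also: 0% = cells with DMSO and 100% = wells without cells with DMSO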
HTR5A ag ctr – HTR5A agonists in luminescence cell assay, primary screen, counter-screen for OPRM1-OPRD1 heterodimer agonist project, full-deck HTS; activation, % at 9.3 µM; 0.61% of 340,000 active; AID 504692, 2011; 5-hydroxytryptamine receptor 5A (Homo sapiens), P47898; cell-based; in the data active = activation mostly above about 9.5%, no sharp cut-off; inactive = mostly below about 7.6%;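 also: 0% = cells with vehicle only and 100% = reference agonist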
MC4R antag cAMP – MC4R antagonists of cAMP signaling, primary screen, cell-based, TR-FRET, antagonist arm of biased-ligand search | Melanocortin receptor 4 (Homo sapiens), P32245 | MC4R-expressing cells, MTII-stimulated cAMP, LANCE TR-FRET | inhibition, % at 6.5 µM | 0.48% of 360,000 active;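 active = inhibition above its plate's cutoff, the mean of tested wells on that plate plus 3 SD, cut at about 29% in these data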;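 also: 0% = Melanotan II alone and 100% = Melanotan II plus saturating MCL0020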
Target sequence (P32245 whole entry, looked up): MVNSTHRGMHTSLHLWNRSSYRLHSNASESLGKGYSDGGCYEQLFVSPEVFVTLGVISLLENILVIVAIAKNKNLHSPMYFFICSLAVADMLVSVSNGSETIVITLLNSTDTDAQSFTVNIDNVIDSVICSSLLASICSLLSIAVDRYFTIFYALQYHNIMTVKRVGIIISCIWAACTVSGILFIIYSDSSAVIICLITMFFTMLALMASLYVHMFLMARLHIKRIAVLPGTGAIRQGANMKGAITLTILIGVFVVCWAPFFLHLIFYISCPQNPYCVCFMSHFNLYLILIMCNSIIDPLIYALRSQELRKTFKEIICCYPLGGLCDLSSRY
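system = U2OS cells with stable human MC4R expression | also added = Melanotan II challenge after compound preincubation | dosing = one concentration, 6.5 µM nominal | incubation = compound 30 min, challenge 1 h, detection 1 h | measured by = TR-FRET with Eu-cAMP and labeled anti-cAMP, 671 nm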
HTR5A inv ctr – HTR5A inverse agonists in luminescence cell assay, primary screen, counter-screen for OPRM1-OPRD1 heterodimer inverse agonist project, full-deck HTS | 5-hydroxytryptamine receptor 5A (Homo sapiens), P47898 | HTR5A cell line, inverse agonism | inhibition, % at 9.3 µM | 0.083% of 340,000 active | AID 504634, 2011; in the data active = inhibition mostly above about 23%, no sharp cut-off; inactive = mostly below about 18%;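 also: 0% = cells with DMSO and 100% = no-cell wells with DMSO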
MC4R barr agon – MC4R agonists recruiting beta-arrestin, primary screen, cell-based, luminescence, agonist arm of biased-ligand search; Melanocortin receptor 4 (Homo sapiens), P32245; U2OS MC4R beta-arrestin complementation; percent of melanotan II response, DMSO zero; activation, % at 8.9 µM; 0.98% of 360,000 active; AID 540308, 2011;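 active = activation above a per-plate cutoff, the mean activation of sample wells on that plate plus 3 SD, cut at about 8% in these data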
MOR-DOR ag-1 – agonists of OPRM1-OPRD1 heterodimerization, primary screen, cell-based, luminescence; 0.3% of 340,000 active; activation, % at 9.3 µM; Mu-type opioid receptor (Homo sapiens) + Delta-type opioid receptor (Homo sapiens), …; cells;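 also: 0% = vehicle-treated cells and 100% = reference agonist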
MOR-DOR ag-2 – OPRM1-OPRD1 heterodimerization promoters, counter-screen for HTR5A agonist project, cell-based, luminescence; shares compounds with HTR5A ag ctr; U2OS counter-screen cells, complementation luminescence, 3 h; activation, % at 9.3 µM; 13% of 800 active; AID 504913, 2011
HTR5A ag conf – HTR5A agonists, retest of hits, confirmation, cell-based, luminescence. 17% of 800 active. HTR5A agonist cell assay. shares compounds with HTR5A ag ctr. activation, % at 9.3 µM; in the data active = activation above about 17%;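 also: 0% = cells with vehicle only and 100% = full reference agonist response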
U2OS cAMP counter – nonselective cAMP signaling inhibitors, parental cells, counter-screen for MC4R biased antagonist project, cell-based, TR-FRET, U2OS, forskolin, triplicate | shares compounds with MC4R antag cAMP | LANCE TR-FRET | inhibition, % at 6.5 µM | 26% of 1,600 active | AID 602193, 2012;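 active = mean inhibition over triplicates above the low-control well mean plus 3 SD, set per campaign, cut at about 13% in these data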;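 also: signal is single emission at 671 nm which falls as cellular cAMP rises; 0% = forskolin-stimulated wells and 100% = buffer without forskolin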
MC4R cAMP antag – MC4R cAMP antagonists, retest, confirmation, cell-based, TR-FRET | 27% of 1,600 active | shares compounds with MC4R antag cAMP | inhibition, % at 6.5 µM | AID 602195, 2012 | MC4R-expressing cells, MTII-stimulated cAMP; in the data active = inhibition above about 29%;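 also: 0% = agonist stimulated wells alone and 100% = agonist stimulated wells plus saturating reference antagonist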
MC4R barr ag – MC4R beta-arrestin agonists, retest, confirmation, cell-based, luminescence, U2OS; shares compounds with MC4R barr agon; activation, % at 8.9 µM; 31% of 2,400 active; U2OS MC4R beta-arrestin recruitment; scaled DMSO 0%, Melanotan II 100%;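 active = mean activation across replicates above the hit cutoff set in the earlier primary screen, cut at about 8% in these data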
MOR DOR agonist – agonists of MOR-DOR heterodimerization, counter-screen for MC4R biased agonist project, cell-based, luminescence | U2OS PathHunter beta-arrestin, beta-gal luminescence; percent of deltorphin B response, DMSO zero | 5.8% of 2,400 active | shares compounds with MC4R barr agon | activation, % at 9.2 µM;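 active = mean activation across replicates exceeds the hit threshold derived in the earlier primary screen, cut at about 18% in these data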;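 also: 100% = deltorphin B at 0.9 µM final and 0% = DMSO alone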
* marks the source's active call; other numbers are inactive results; . = no result shown. Rule as the data show it, unless noted: active = activation above about 18%; inactive = the rest.

SMILES	OPRM1-OPRD1 inv	HTR5A ag ctr	MC4R antag cAMP	HTR5A inv ctr	MC4R barr agon	MOR-DOR ag-1	MOR-DOR ag-2	HTR5A ag conf	others
Cc1[nH]c2ccc(OCc3ccccc3)cc2c1CCN	12	1	-4	-3	-1	-2	.	.
CC1CCC(C(C)C)C(OC(=O)Cn2c(COc3ccccc3)[n+](C)c3ccccc32)C1 (centres undefined)	-7	15*	-11	-6	29*	1	3	6	MC4R barr ag=10*;MOR DOR agonist=8
Cc1cc(OCC(=O)NC(Cc2ccc(Cl)cc2)C(=O)O)c2c3c(c(=O)oc2c1)CCC3 (centres undefined)	8	-2	6	10	-1	-2	.	.
Cc1cc([N+](=O)[O-])c2ccccc2[n+]1[O-]	-17	-6	31*	13	-3	3	.	.	U2OS cAMP counter=12;MC4R cAMP antag=31*
O/N=C/c1c[nH]c2ccccc12	12	-2	5	6	-1	-2	.	.
CC(=O)OC1CCC2(/C=N/O)C(=CCC3C4CCC(=O)C4(C)CCC32)C1 (centres undefined)	6	2	3	-8	0	-1	.	.
CC(C)N(C(=O)CCl)c1ccccc1	3	3	14	-11	0	0	.	.
Cc1[nH]c2ccc(O)cc2c1CCN	-3	40*	1	-144	0	1	1	50*
Nc1ccc(C2(c3ccc(N)cc3)c3ccccc3-c3ccccc32)cc1	-29	44*	-4	-80	70*	6	23*	27*	MC4R barr ag=45*;MOR DOR agonist=15
CC[C@@H](CO)NC(=O)[C@@H]1C=C2c3cccc4c3c(cn4C)C[C@H]2N(C)C1	-19	81*	-10	-183	-1	3	1	78*
CCCNc1nc(OC)nc(N2CC3CC(C2)c2cccc(=O)n2C3)n1 (centres undefined)	3	0	-3	-1	0	-1	.	.
CN1C[C@H](CNC(=O)OCc2ccccc2)C[C@@H]2c3cccc4c3c(cn4C)C[C@H]21	-7	9	5	-31	2	1	.	.
CC[C@@H](CO)NC(=O)[C@@H]1C=C2c3cccc4[nH]cc(c34)C[C@H]2N(C)C1	-59	91*	-22	-198	0	11	2	84*
